Laboratory results as given in ChEMBL document CHEMBL1130424, “Stabilized analogs of thymopentin. 1. 4,5-Ketomethylene pseudopeptides” (J Med Chem, 1997).

Experiments:
[1] = Half life by HPLC methods that permitted quantitative resolution of the decrease of TP-5 and the appearance of degradation products by absorbance, human heparinized serum; Not degraded; format: ADME
[2] = system: CCRF-CEM; assay: Efficacy was measured as the percentage binding to CEM cells.; format: functional, Homo sapiens
How it was run: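 CEM T-cells, subcultured in RPMI-1640 with 20% serum and stored frozen, were set at 5×10^6 cells/0.1 mL binding buffer (RPMI-1640 with bacitracin). Unlabeled competitor was added at 10^-6–10^-3 M, then [3H]thymopentin (37 Ci/mmol, 548 000 cpm). Incubation was 25 °C for 30 min, followed by two ice-cold washes and scintillation counting. Values are means of replicates at 10^-4 and 10^-3 M.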

[3] = Half life by HPLC methods that permitted quantitative resolution of the decrease of TP-5 and the appearance of degradation products by absorbance, heparinized mouse serum; Not degraded; format: ADME
How it was run: (§1)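 Mouse serum was prepared from whole blood with heparin sodium or EDTA as anticoagulant. Compounds were incubated for variable times, and incubation was ended by TFA to 10% (v/v) final, then 1 h at 0 °C and protein removal by centrifugation. Half-life came from HPLC absorbance following disappearance of parent and appearance of degradation products.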

[4] = system: CCRF-CEM; assay: Binding was measured using [3H]thymopentin was compared to the CEM cell binding assay.; format: functional, Homo sapiens; design: unit not given here
[5] = Half life by HPLC methods that permitted quantitative resolution of the decrease of TP-5 and the appearance of degradation products by absorbance in heparinized mouse serum; Not degraded; format: ADME; how it was run: as §1
[6] = Half life by HPLC methods that permitted quantitative resolution of the decrease of TP-5 and the appearance of degradation products by absorbance in human heparinized serum; Not degraded; format: ADME
[7] = Half life by HPLC methods that permitted quantitative resolution of the decrease of TP-5 and the appearance of degradation products by absorbance in EDTA-treated mouse serum; format: ADME, organism-based; how it was run: as §1
[8] = Half life by HPLC methods that permitted quantitative resolution of the decrease of TP-5 and the appearance of degradation products by absorbance in human heparinized serum; format: ADME
[9] = Half life by HPLC methods that permitted quantitative resolution of the decrease of TP-5 and the appearance of degradation products by absorbance in heparinized mouse serum; format: functional, cell-free; how it was run: as §1
[10] = Half life by HPLC methods that permitted quantitative resolution of the decrease of TP-5 and the appearance of degradation products by absorbance in heparinized mouse serum.; format: ADME; how it was run: as §1
[11] = Half life by HPLC methods that permitted quantitative resolution of the decrease of TP-5 and the appearance of degradation products by absorbance, human heparinized serum; format: ADME, cell-free
[12] = Half life by HPLC methods that permitted quantitative resolution of the decrease of TP-5 and the appearance of degradation products by absorbance, heparinized mouse serum.; format: ADME; how it was run: as §1

| SMILES | Efficacy [2] | Binding [4] | further results |
| --- | --- | --- | --- |
| CCCC[C@@H](C(=O)N[C@@H](CC(=O)O)C(=O)N[C@H](C(=O)C[C@H](C(=O)O)C(C)C)C(C)C)N(C)C(=O)[C@@H](N)CCCN=C(N)N | 37 | 2356 | T1/2 [1]: Not degraded; T1/2 [3]: Not degraded |
| CC(C)C[C@H](NC(=O)[C@@H](N)CCCN=C(N)N)C(=O)N[C@@H](CC(=O)O)C(=O)N[C@H](C(=O)C[C@H](Cc1ccccc1)C(=O)O)C(C)C | 65 | 1851 | – |
| CC(C)[C@H](NC(=O)[C@H](CC(=O)O)NC(=O)[C@H](C)NC(=O)[C@@H](N)CCCN=C(N)N)C(=O)C[C@H](Cc1ccccc1)C(=O)O | 67 | 1780 | – |
| CCCC[C@@H](C(=O)N[C@@H](CC(=O)O)C(=O)N[C@H](C(=O)C[C@H](Cc1ccccc1)C(=O)O)C(C)C)N(C)C(=O)[C@@H](N)CCCN=C(N)N | 37 | 2356 | T1/2 [5]: Not degraded; T1/2 [6]: Not degraded |
| CCCC[C@H](NC(=O)[C@@H](N)CCCN=C(N)N)C(=O)N[C@@H](CC(=O)O)C(=O)N[C@@H](C(C)C)C1CC(Cc2ccccc2)C(=O)O1 (stereo partly specified) | 16 | 2771 | – |
| CCCC[C@H](NC(=O)[C@@H](N)CCCN=C(N)N)C(=O)N[C@@H](CC(=O)O)C(=O)N[C@@H](C(C)C)C(O)C[C@H](Cc1ccccc1)C(=O)O (stereo partly specified) | 35 | 2400 | – |
| CC(C)[C@H](NC(=O)[C@H](CC(=O)O)NC(=O)[C@H](CCCCN)NC(=O)[C@@H](N)CCCN=C(N)N)C(=O)C[C@H](Cc1ccccc1)C(=O)O (stereo in doubt; 1a -A) [listing 1 of 2 here] | 70 | 1735 | half-life [7]: 4.9 min; half-life [8]: 2 min |
| CC(C)[C@H](NC(=O)[C@H](CC(=O)O)NC(=O)[C@H](CCCCN)NC(=O)[C@@H](N)CCCN=C(N)N)C(=O)C[C@H](Cc1ccccc1)C(=O)O (stereo in doubt; 1a -A) [listing 2 of 2 here] | – | – | T1/2 [9]: 2 min |
| CC(C)[C@H](NC(=O)[C@H](CC(=O)O)NC(=O)[C@H](CCCCN)NC(=O)[C@@H](N)CCCN=C(N)N)C(=O)C[C@H](Cc1ccccc1)C(=O)O (stereo in doubt; 1a-B) | 73 | 1673 | – |
| CC(C)[C@H](NC(=O)[C@H](CC(=O)O)NC(=O)[C@@H]1CCCN1C(=O)[C@@H](N)CCCN=C(N)N)C(=O)C[C@H](Cc1ccccc1)C(=O)O (stereo in doubt; 1b-A) | 64 | 1843 | half-life [7]: 17 min; half-life [8]: 6 min; half-life [10]: 4.5 min |
| CC(C)[C@H](NC(=O)[C@H](CC(=O)O)NC(=O)[C@@H]1CCCN1C(=O)[C@@H](N)CCCN=C(N)N)C(=O)C[C@H](Cc1ccccc1)C(=O)O (stereo in doubt; 1b-B) | 56 | 2000 | – |
| CCCC[C@H](NC(=O)[C@@H](N)CCCN=C(N)N)C(=O)N[C@@H](CC(=O)O)C(=O)N[C@H](C(=O)C[C@H](Cc1ccccc1)C(=O)O)C(C)C (stereo in doubt; 1c-A) | 95 | 1254 | half-life [7]: 21.1 min; half-life [8]: 1.9 min; half-life [10]: 5.5 min |
| CCCC[C@H](NC(=O)[C@@H](N)CCCN=C(N)N)C(=O)N[C@@H](CC(=O)O)C(=O)N[C@H](C(=O)C[C@H](Cc1ccccc1)C(=O)O)C(C)C (stereo in doubt; 1c-B) | 84 | 1453 | – |
| CC(C)[C@H](NC(=O)[C@H](CC(=O)O)NC(=O)[C@H](CCCCN)NC(=O)[C@@H](N)CCCN=C(N)N)C(=O)C[C@H](Cc1ccccc1)C(=O)O (stereo in doubt; 1f-A) | 54 | 2044 | – |
| CCCC[C@H](NC(=O)[C@@H](N)CCCN=C(N)N)C(=O)N[C@@H](CC(=O)O)C(=O)N[C@@H](C)C(=O)C[C@H](Cc1ccccc1)C(=O)O (stereo in doubt; 1g-A) | 73 | 1677 | half-life [7]: 20 min |
| CCCC[C@H](NC(=O)[C@@H](N)CCCN=C(N)N)C(=O)N[C@@H](CC(=O)O)C(=O)N[C@@H](C)C(=O)C[C@H](Cc1ccccc1)C(=O)O (stereo in doubt; 1g-B) | 71 | 1715 | – |
| CCCC[C@H](NC(=O)[C@@H](N)CCCN=C(N)N)C(=O)N[C@@H](CC(=O)O)C(=O)N[C@H](C(=O)C[C@H](C(=O)O)C(C)C)C(C)C (stereo in doubt; 1h-A) | 77 | 1600 | half-life [11]: 2.4 min; T1/2 [12]: 1.2 min |
| CCCC[C@H](NC(=O)[C@@H](N)CCCN=C(N)N)C(=O)N[C@@H](CC(=O)O)C(=O)N[C@H](C(=O)C[C@H](C(=O)O)C(C)C)C(C)C (stereo in doubt; 1h-B) | 71 | 1713 | T1/2 [12]: 2.6 min |
